Eleven compounds from ChEMBL document CHEMBL1155462, “Structure-activity relationship for thiohydantoin androgen receptor antagonists for castration-resistant prostate cancer (CRPC)” (J Med Chem, 2010) can be followed below.

pIC50: −log10 of the molar value. Activity calls are given as the source filed them. No cut-off for these calls is given here.

For series [1], the system named is LNCaP. In words: Inhibition of prostate specific antigen expression in human LNCAP cells at 100 to 1000 nM in presence of fetal bovine serum. The series is classed as functional, cell-based.
Series [2] relates to LNCaP. In words: Antitumor activity against human castration-resistant LNCAP cells expressing androgen receptor xenografted in SCID mouse assessed as change in tumor size at 10 mg/kg qd for 31 days. It is filed as functional, organism-based. On the set-up: dose 10 mg/kg. Summed up: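 AR-overexpressing LNCaP cells were injected subcutaneously into the flanks of castrated SCID mice. Once tumors reached about 100–200 cubic mm, mice were randomized into groups of six. Vehicle or compound was given orally every day, and tumor volume change was followed.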
In general terms: A xenograft is tissue or cells of one species grown in another, often human tumour cells in immunodeficient mice.

For series [3], the system named is LNCaP. In words: Inhibition of prostate specific antigen secretion in human LNCAP cells expressing androgen receptor in presence of charcoal stripped serum. The series is classed as functional, cell-based. Summed up:
(§1)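 LNCaP/AR cells were made by viral infection with an AR cDNA to express 3–5 fold higher AR levels, mimicking CRPC. They were assayed in charcoal-stripped serum to mimic androgen depletion. Read-out was PSA level, with DMSO as the vehicle.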

Series [4] deals with LNCaP. The experiment in a line: Cytostatic activity against human castration-resistant LNCAP cells expressing androgen receptor xenografted in SCID mouse assessed as change in tumor size at 10 mg/kg qd measured up to 18 days. The series is classed as functional, organism-based. On the set-up: dose 10 mg/kg.
Series [5] concerns Serum. In words: Drug level in SCID mouse serum at 10 mg/kg, iv. It is filed as ADME, organism-based. On the set-up: dose 10 mg/kg, route intravenous. The conditions noted are these: in vivo, read-out: Drug uptake.
The test system of series [6] is LNCaP. The experiment in a line: Inhibition of prostate specific antigen secretion in human LNCAP cells expressing androgen receptor at 100 to 1000 nM in presence of charcoal stripped serum. The series is classed as functional, cell-based. Put shortly: as §1
In series [7] the test system is LNCaP. The experiment in a line: Cytostatic activity against human castration-resistant LNCAP cells expressing androgen receptor xenografted in SCID mouse assessed as change in tumor size at 50 mg/kg qd measured up to 18 days. The series is classed as functional, organism-based. On the set-up: dose 50 mg/kg.
For series [8], the system named is LNCaP. In words: Inhibition of prostate specific antigen secretion in human LNCAP cells expressing androgen receptor at 1.25 to 10 uM in presence of charcoal stripped serum. It is filed as functional, cell-based. Summed up:
as §1

Series [9] relates to LNCaP. The experiment in a line: Inhibition of prostate specific antigen expression in human LNCAP cells in presence of fetal bovine serum. The series is classed as functional, cell-based.
The target in series [10] is T1, Androgen receptor (Rattus norvegicus) (UniProt P15207).
T1 sequence (whole entry): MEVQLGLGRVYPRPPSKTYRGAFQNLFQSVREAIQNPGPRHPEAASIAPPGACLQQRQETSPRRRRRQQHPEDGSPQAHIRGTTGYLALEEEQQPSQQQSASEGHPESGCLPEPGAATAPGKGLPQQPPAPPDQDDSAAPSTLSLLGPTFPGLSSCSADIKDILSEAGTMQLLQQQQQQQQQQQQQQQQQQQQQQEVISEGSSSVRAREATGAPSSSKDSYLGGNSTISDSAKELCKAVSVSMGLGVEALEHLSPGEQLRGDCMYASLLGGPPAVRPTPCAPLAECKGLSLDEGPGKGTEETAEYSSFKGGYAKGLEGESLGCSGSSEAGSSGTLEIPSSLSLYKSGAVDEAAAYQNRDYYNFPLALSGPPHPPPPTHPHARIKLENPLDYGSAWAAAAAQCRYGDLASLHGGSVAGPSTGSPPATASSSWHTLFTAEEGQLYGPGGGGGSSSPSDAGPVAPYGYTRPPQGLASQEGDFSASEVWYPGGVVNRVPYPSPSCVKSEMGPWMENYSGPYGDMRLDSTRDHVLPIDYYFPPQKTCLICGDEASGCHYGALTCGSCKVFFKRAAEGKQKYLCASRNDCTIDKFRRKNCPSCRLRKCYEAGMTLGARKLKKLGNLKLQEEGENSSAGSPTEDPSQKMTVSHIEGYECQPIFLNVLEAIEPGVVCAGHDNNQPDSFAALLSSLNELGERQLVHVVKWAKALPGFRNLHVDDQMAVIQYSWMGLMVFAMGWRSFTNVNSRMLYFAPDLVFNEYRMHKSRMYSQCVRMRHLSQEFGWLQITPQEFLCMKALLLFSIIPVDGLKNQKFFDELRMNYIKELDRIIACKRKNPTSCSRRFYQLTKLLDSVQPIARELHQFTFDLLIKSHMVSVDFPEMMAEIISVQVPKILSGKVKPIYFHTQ
The experiment in a line: Antagonist activity at androgen receptor in rat prostate gland at 1.25 to 10 uM by luciferase reporter gene assay. The series is classed as functional, tissue-based. On the technique in general: Reporter assays use an easily measured gene product as a stand-in for the process of interest.

Series [11] concerns LAPC4. In words: Antitumor activity against human castration and bicalutamide-resistant LAPC4 cells xenografted in SCID mouse assessed as change in tumor volume measured up to 50 days. It is filed as functional.
In series [12] the test system is LAPC4. The experiment in a line: Antitumor activity against human castration and bicalutamide-resistant LAPC4 cells xenografted in SCID mouse assessed as change in tumor volume at 10 mg/kg measured up to 20 days. It is filed as functional, organism-based. Details: dose 10 mg/kg.
For series [13], the system named is LNCaP. In words: Inhibition of prostate specific antigen expression in human LNCAP cells at 0.625 to 20 uM in presence of fetal bovine serum. The series is classed as functional, cell-based.
Series [14] concerns LNCaP. In words: Inhibition of prostate specific antigen expression in human LNCAP cells at 0.625 to 5 uM in presence of fetal bovine serum. It is filed as functional, cell-based.
Series [15] relates to LNCaP. In words: Inhibition of prostate specific antigen expression in human LNCAP cells at 1.25 to 10 uM in presence of fetal bovine serum. It is filed as functional, cell-based.
Series [16] addresses T1, Androgen receptor (Rattus norvegicus). The experiment in a line: Antagonist activity at androgen receptor in rat prostate gland at 0.625 to 20 uM by luciferase reporter gene assay. It is filed as functional, tissue-based.

Regarding `CN(C)C(=O)CCCc1ccc(N2C(=S)N(c3ccc(C#N)c(C(F)(F)F)c3)C(=O)C23CCC3)cc1`, the outcome in [1] was Active.

For the compound `CNC(=O)c1ccc(N2C(=S)N(c3ccc(C#N)c(C(F)(F)F)c3)C(=O)C23CCC3)cc1F`, the outcome in [2], in [4], in [6], in series [7] and in series [1] was Active. Besides, the inhibition result in [3] was “Dose-dependent effect”. In addition, the concentration in [5] came to 9900 µM.

On to `CNC(=O)c1ccc(N2C(=S)N(c3ccc(C#N)c(C(F)(F)F)c3)C(=O)C2(C)C)cc1F`, for which the result in series [6] was Active.

On to `CC(O)(CS(=O)(=O)c1ccc(F)cc1)C(=O)Nc1ccc(C#N)c(C(F)(F)F)c1` (centres undefined) [BICALUTAMIDE], for which the inhibition entry in [8] was “inactive”. Further, the concentration in series [5] is 10000 µM.

As for `N#CCCCc1ccc(N2C(=S)N(c3ccc(C#N)c(C(F)(F)F)c3)C(=O)C23CCC3)cc1`, the result in [1] was Active.

In general, pIC50 refers to −log10 of the IC50, conventionally taken in molar units. Consider `CNC(=O)CCCc1ccc(N2C(=S)N(c3ccc(C#N)c(C(F)(F)F)c3)C(=O)C23CCC3)cc1`, for which the pIC50 in [3] and in series [9] was 7.04 each time. Besides, the inhibition entry in [8] is “Active”. Moreover, the concentration in series [5] worked out at 390 µM. The outcome in series [1] was Active.

In the case of `N#Cc1ccc(N2C(=O)C3(CCC3)N(c3ccc(CO)cc3)C2=S)cc1C(F)(F)F`, in series [9], the pIC50 was 6.70.

Consider `Cc1ccc(N2C(=S)N(c3ccc(C#N)c(C(F)(F)F)c3)C(=O)C23CCC3)cc1`, for which, in series [8], the inhibition result was “Active”. Besides, the outcome in series [10], in series [12], in series [13], in series [14] and in [15] was Active. Further, the Activity entry in series [11] is “Dose-dependent effect”. In [9], the pIC50 is 6.91.

With `CNC(=O)c1ccc(N2C(=S)N(c3ccc(C#N)c(C(F)(F)F)c3)C(=O)C23CCCC3)cc1F`, the outcome in [6] was Active.

Consider `Cc1ccc(N2C(=S)N(c3ccc(C#N)c(C(F)(F)F)c3)C(=O)C2(C)C)cc1`, for which, in series [16], the result was inactive. Moreover, the outcome in [10], in series [12], in series [13], in series [14] and in [15] was Active.

As to `N#Cc1ccc(N2C(=O)C3(CCC3)N(c3ccc(C=O)cc3)C2=S)cc1C(F)(F)F`, in series [9], the pIC50 is 6.70.
